The assay deals with recombinant Cdk5/p25 complex (Homo sapiens, UniProt Q00535+Q15078). Nature of the assay: IP-linked Cdk5 kinase assay, recombinant Cdk5/p25, histone H1. The format is biochemical. The settings on record: recombinant Cdk5/p25, overnight incubation, vs solvent control. The method, boiled down: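 Recombinant Cdk5/p25 complex incubated overnight with test peptide or solvent control, then immunoprecipitated with anti-Cdk5 antibody overnight at 4 °C. The immunocomplex was used for a kinase reaction with histone H1 as substrate and ³²P label, resolved on 12% SDS-PAGE, dried, and exposed to film for several hours. ³²P-histone H1 band intensity was quantified, with Coomassie staining as loading check. Six replicates from two independent experiments.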

Ends that are not written are not given here.

recombinant Cdk5/p25 complex, sequence (Q00535 whole entry): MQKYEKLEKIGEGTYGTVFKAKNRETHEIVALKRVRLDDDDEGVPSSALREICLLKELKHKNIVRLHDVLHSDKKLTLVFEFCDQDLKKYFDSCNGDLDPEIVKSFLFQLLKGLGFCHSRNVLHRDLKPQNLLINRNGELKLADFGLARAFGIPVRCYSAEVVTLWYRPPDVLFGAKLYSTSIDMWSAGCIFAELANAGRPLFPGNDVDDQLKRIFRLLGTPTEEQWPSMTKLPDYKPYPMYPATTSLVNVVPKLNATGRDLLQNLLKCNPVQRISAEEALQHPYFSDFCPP
recombinant Cdk5/p25 complex, sequence (Q15078 99-307 limits assumed): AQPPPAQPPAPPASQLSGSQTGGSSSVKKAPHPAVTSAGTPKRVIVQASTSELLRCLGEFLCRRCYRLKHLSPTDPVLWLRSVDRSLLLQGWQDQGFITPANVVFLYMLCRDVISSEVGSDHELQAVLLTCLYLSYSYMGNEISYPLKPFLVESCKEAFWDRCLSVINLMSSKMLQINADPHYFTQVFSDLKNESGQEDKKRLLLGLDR

In the case of ARAFGIPVRCYS [Cdk5i], the “reduction of histone H1 phosphorylation by Cdk5/p25” value is listed as ~ 22%.
